# Assay results: ChEMBL document CHEMBL2040821, “Design, synthesis, and biological evaluation of 1-[(2-benzyloxyl/alkoxyl)methyl]-5-halo-6-aryluracils as potent HIV-1 non-nucleoside reverse transcriptase inhibitors with an improved drug resistance profile” (J Med Chem, 2012)
# How the values were obtained:
# [1] = target: Human immunodeficiency virus type 1 reverse transcriptase (Human immunodeficiency virus 1, UniProt Q72547); assay: Inhibition of HIV1 reverse transcriptase using poly(ra)/oligo(dT)15 homopolymer template as substrate after 1 hr
# MT4 = assay: Cytotoxicity against human MT4 cells after 3 days by XTT assay; format: cell-based; conditions: mt4, 72 h
# Method in brief: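 MT4 cells (5 × 10⁴/well) exposed to graded compound concentrations at 37 °C for 3 days. CCK-8 reagent then added, with a further 4 h at 37 °C for XTT formazan colour development. Absorbance read at 450 nm to give CC₅₀. Each compound run in triplicate.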
# [2] = system: Human immunodeficiency virus 1; assay: Antiviral activity against HIV1 SF33 infected in human MT4 cells assessed as inhibition of viral p24 antigen production after 7 days by ELISA; format: functional, organism-based; conditions: Human immunodeficiency virus 1, SF33, MT4, 168 h
# Method in brief: (§1)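 MT4 cells (4 × 10⁴/well) were infected with 200 TCID₅₀ of HIV-1 and incubated 2 h at 37 °C. Compounds were then added at serial dilutions. Each compound was run in triplicate, reported as mean SD.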
# [3] = system: Human immunodeficiency virus 1; assay: Antiviral activity against NNRTI-resistant HIV1 A17 expressing reverse transcriptase K103N and Y181C mutant infected in human MT4 cells assessed as inhibition of viral p24 antigen production after 7 days by ELISA; format: functional, organism-based; conditions: Human immunodeficiency virus 1, A17, MT4, 168 h; method in brief: as §1
# [4] = Selectivity index, ratio of CC50 for human MT4 cells to EC50 for HIV1 SF33; format: toxicity, cell-based; conditions: read-out: Ratio CC50/EC50
# Method in brief: (§2)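 SI is CC₅₀ in MT4 cells over EC₅₀ for each strain. For CC₅₀, MT4 cells (5 × 10⁴/well) were exposed to graded compound concentrations for 3 days at 37 °C, then given CCK-8/XTT for 4 h at 37 °C and read at 450 nm absorbance. Assays were run in triplicate.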
# [5] = Selectivity index, ratio of CC50 for human MT4 cells to EC50 for NNRTI-resistant HIV1 A17 expressing reverse transcriptase K103N and Y181C mutant; format: toxicity, cell-based; conditions: read-out: Ratio CC50/EC50; method in brief: as §2
# [6] = system: Human immunodeficiency virus 1; assay: Ratio of nevirapine EC50 to compound EC50 for HIV1 SF33; format: functional
structure (smiles),measurement,setting,value
CCOCn1c(Cc2ccccc2)c(I)c(=O)[nH]c1=O,IC50,[1],114 nM
CCOCn1c(Cc2cc(C)cc(C)c2)c(Br)c(=O)[nH]c1=O,IC50,[1],210 nM
CCOCn1c(Cc2ccccc2)c(N(C)C)c(=O)[nH]c1=O,IC50,[1],162 nM
same,CC50,MT4,166000 nM
same,EC50,[2],614 nM
same,EC50,[3],> 10000 nM
same,selectivity ratio,[4],270
same,selectivity ratio,[5],< 16.6
Cc1cc(C)cc(Cc2c(I)c(N)nc(=O)n2COCc2ccccc2)c1,IC50,[1],7220 nM
Cc1cc(C)cc(Cc2c(Br)c(N)nc(=O)n2COCc2ccccc2)c1,IC50,[1],16300 nM
O=c1[nH]c(=O)n(COCc2ccccc2)c(Cc2ccccc2)c1I,IC50,[1],10 nM
same,CC50,MT4,74800 nM
same,EC50,[2],45 nM
same,EC50,[3],> 10000 nM
same,selectivity ratio,[4],1660
same,selectivity ratio,[5],< 7
CCOCn1c(Cc2cc(F)cc(F)c2)c(I)c(=O)[nH]c1=O,IC50,[1],11800 nM
same,CC50,MT4,300000 nM
same,EC50,[2],537 nM
same,EC50,[3],> 10000 nM
same,selectivity ratio,[4],559
same,selectivity ratio,[5],< 30
CCOCn1c(Cc2cc(C)cc(C)c2)c(I)c(=O)[nH]c1=O,IC50,[1],110 nM
same,CC50,MT4,142000 nM
same,EC50,[2],6 nM
same,EC50,[3],637 nM
same,selectivity ratio,[4],23700
same,selectivity ratio,[5],222
CCOCn1c(Cc2ccccc2)c(Br)c(=O)[nH]c1=O,IC50,[1],1820 nM
same,CC50,MT4,155000 nM
same,EC50,[2],2070 nM
same,EC50,[3],> 10000 nM
same,selectivity ratio,[4],75
same,selectivity ratio,[5],< 15.5
O=c1[nH]c(=O)n(COCc2ccccc2)c(Cc2ccccc2)c1Br,IC50,[1],1520 nM
same,CC50,MT4,67400 nM
same,EC50,[2],1720 nM
same,EC50,[3],> 10000 nM
same,selectivity ratio,[4],39
same,selectivity ratio,[5],< 6.7
O=c1[nH]c(=O)n(COCc2ccccc2)c(Cc2cc(F)cc(F)c2)c1I,IC50,[1],15 nM
same,CC50,MT4,121000 nM
same,EC50,[2],6 nM
same,EC50,[3],2540 nM
same,selectivity ratio,[4],20200
same,selectivity ratio,[5],48
same,Ratio EC50,[6],46
CCOCn1c(Cc2cc(C)cc(C)c2)c(N(C)C)c(=O)[nH]c1=O,IC50,[1],39 nM
Cc1ccnc2c1NC(=O)c1cccnc1N2C1CC1 [NEVIRAPINE],CC50,MT4,325000 nM
same,EC50,[2],68 nM
same,EC50,[3],> 10000 nM
Cc1cc(C)cc(Cc2c(Br)c(=O)[nH]c(=O)n2COCc2ccccc2)c1,IC50,[1],43 nM
same,CC50,MT4,152000 nM
same,EC50,[2],9 nM
same,EC50,[3],601 nM
same,selectivity ratio,[4],16900
same,selectivity ratio,[5],253
CC(C)c1c(Cc2ccccc2)n(COCc2ccccc2)c(=O)[nH]c1=O,IC50,[1],20 nM
same,CC50,MT4,84600 nM
same,EC50,[2],22 nM
same,EC50,[3],> 10000 nM
same,selectivity ratio,[4],3840
same,selectivity ratio,[5],< 6.6
CN(C)c1c(Cc2ccccc2)n(COCc2ccccc2)c(=O)[nH]c1=O,IC50,[1],12 nM
same,CC50,MT4,91800 nM
same,EC50,[2],345 nM
same,EC50,[3],> 10000 nM
same,selectivity ratio,[4],264
same,selectivity ratio,[5],< 9
Cc1cc(C)cc(Cc2c(N(C)C)c(=O)[nH]c(=O)n2COCc2ccccc2)c1,IC50,[1],21 nM
same,CC50,MT4,55800 nM
same,EC50,[2],14 nM
same,EC50,[3],2200 nM
same,selectivity ratio,[4],5200
same,selectivity ratio,[5],25
same,Ratio EC50,[6],46
Cc1cc(C)cc(Cc2c(I)c(=O)[nH]c(=O)n2COCc2ccccc2)c1,IC50,[1],3 nM
same,CC50,MT4,98300 nM
same,EC50,[2],2 nM
same,EC50,[3],91 nM
same,selectivity ratio,[4],38200
same,selectivity ratio,[5],1080
same,Ratio EC50,[6],325
